Active and inactive are the calls of the source. The rule behind the calls is not given here.
Legend:
[1] = target: Voltage-gated inwardly rectifying potassium channel KCNH2 (Homo sapiens, UniProt Q12809); test: Displacement of Tracer Red from human ERG by fluorescence polarization assay
Cytochrome P450 2D6 = Cytochrome P450 2D6 (Homo sapiens, UniProt P10635); test: Inhibition of human CYP2D6 expressed in baculovirus infected insect cells using beetle D-luciferin as substrate preincubated for 30 mins followed by NADPH addition and measured after 30 mins by CYP450-Glo assay
[2] = Selectivity ratio of IC50 for Leishmania major pteridine reductase 1 to IC50 for N-terminal His-tagged Trypanosoma brucei pteridine reductase 1
[3] = Cytotoxicity against human A549 cells after 48 hrs by Celltiter-glo assay; type: cell-based
[4] = Mitochondrial toxicity in human 786-O cells measured after 6 hrs by MitoTracker Red chloromethyl-X-rosamine based assay; type: cell-based, 786-0
[5] = Inhibition of N-terminal His-tagged Trypanosoma brucei pteridine reductase 1 using di-hydrobiopterine as substrate measured at 1 min interval for 50 mins in presence of NADPH
In short: (§1)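 Photometric PTR1 assay with NADPH and dihydrobiopterin substrate. H₄B formation is coupled non-enzymatically to cytochrome c reduction, read as signal increase at 550 nm.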

Cytochrome P450 1A2 = target: T1, Cytochrome P450 1A2 (Homo sapiens, UniProt P05177); test: Inhibition of human CYP1A2 expressed in baculovirus infected insect cells using beetle D-luciferin as substrate preincubated for 30 mins followed by NADPH addition and measured after 30 mins by CYP450-Glo assay
T1 sequence (P05177 whole entry): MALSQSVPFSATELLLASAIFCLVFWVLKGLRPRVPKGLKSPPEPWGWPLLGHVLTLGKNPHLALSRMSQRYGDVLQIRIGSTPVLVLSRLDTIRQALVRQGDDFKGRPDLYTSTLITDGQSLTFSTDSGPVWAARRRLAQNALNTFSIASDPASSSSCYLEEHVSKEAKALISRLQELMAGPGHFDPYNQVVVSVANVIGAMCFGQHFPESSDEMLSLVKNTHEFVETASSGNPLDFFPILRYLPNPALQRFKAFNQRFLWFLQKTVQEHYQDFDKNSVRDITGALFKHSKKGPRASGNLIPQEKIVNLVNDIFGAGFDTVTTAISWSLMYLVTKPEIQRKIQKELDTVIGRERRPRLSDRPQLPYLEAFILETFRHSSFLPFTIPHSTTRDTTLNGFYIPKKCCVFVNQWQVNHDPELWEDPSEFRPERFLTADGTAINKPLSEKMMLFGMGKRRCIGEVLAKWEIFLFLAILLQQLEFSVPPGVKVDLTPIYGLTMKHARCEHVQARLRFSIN

Trypanosoma brucei [6] = test: Inhibition of N-terminal His-tagged Trypanosoma brucei pteridine reductase 1 at 50 uM using di-hydrobiopterine as substrate measured at 1 min interval for 50 mins in presence of NADPH relative to control; in short: as §1
Cytochrome P450 3A4 = Cytochrome P450 3A4 (Homo sapiens, UniProt P08684); test: Inhibition of human CYP3A4 expressed in baculovirus infected insect cells using beetle D-luciferin as substrate preincubated for 30 mins followed by NADPH addition and measured after 30 mins by CYP450-Glo assay
Cytochrome P450 2C9 = Cytochrome P450 2C9 (Homo sapiens, UniProt P11712); test: Inhibition of human CYP2C9 expressed in baculovirus infected insect cells using beetle D-luciferin as substrate preincubated for 30 mins followed by NADPH addition and measured after 30 mins by CYP450-Glo assay
[7] = target: T2, Pteridine reductase 1 (Leishmania major) (UniProt Q01782); test: Inhibition of Leishmania major pteridine reductase 1 at 50 uM using di-hydrobiopterine as substrate in presence of NADPH relative to control; in short: as §1
T2 sequence (whole entry): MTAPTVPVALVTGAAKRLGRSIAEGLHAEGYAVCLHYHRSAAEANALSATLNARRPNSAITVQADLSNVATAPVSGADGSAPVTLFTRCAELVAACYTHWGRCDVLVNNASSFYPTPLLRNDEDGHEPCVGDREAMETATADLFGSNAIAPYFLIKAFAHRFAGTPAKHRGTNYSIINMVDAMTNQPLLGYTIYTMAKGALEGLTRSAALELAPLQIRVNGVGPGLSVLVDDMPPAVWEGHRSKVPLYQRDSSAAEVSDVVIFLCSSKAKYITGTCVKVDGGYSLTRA

Cytochrome P450 2C19 = Cytochrome P450 2C19 (Homo sapiens, UniProt P33261); test: Inhibition of human CYP2C19 expressed in baculovirus infected insect cells using beetle D-luciferin as substrate preincubated for 30 mins followed by NADPH addition and measured after 30 mins by CYP450-Glo assay
Leishmania infantum = test: Growth inhibition of luciferase expressing Leishmania infantum axenic amastigotes infected in human THP1 cells at 10 uM measured after 72 hrs by steady-glo luminescence assay relative to control; type: organism-based; conditions: for growth inhibition (GI): leishmania infantum, 72 h, 10 µM; for inhibition at 10 µM: Leishmania infantum, THP-1, 72 h, read-out: GI
Trypanosoma cruzi = test: Growth inhibition of trypomastigote form of Trypanosoma cruzi Y infected in human U2OS cells at 50 uM measured after 72 hrs by DRAQ5 DNA dye based confocal microscopic analysis relative to control; type: organism-based; conditions: for inhibition at 50 µM: Trypanosoma cruzi, Y, U2OS, read-out: GI; for growth inhibition (GI): trypanosoma cruzi, 50 µM
[8] = Cytotoxicity against human U2OS cells assessed as reduction in cell number; type: cell-based
Trypanosoma brucei [9] = test: Growth inhibition of Trypanosoma brucei bloodstream forms at 10 uM measured after 72 hrs by resazurin-based fluorescence assay relative to control; type: organism-based; conditions: Trypanosoma brucei, read-out: GI
[10] = Cytotoxicity against human THP1 cells after 72 hrs by MTT assay; type: cell-based, THP-1; conditions: read-out: NOAEL
Pteridine reductase 1 = target: T3, Pteridine reductase 1 (Leishmania major, UniProt Q01782); test: Inhibition of Leishmania major pteridine reductase 1 using di-hydrobiopterine as substrate in presence of NADPH; in short: as §1
T3 sequence (Q01782 whole entry): T2 sequence (whole entry)

Cytochrome P450 2C9, sequence (P11712 whole entry): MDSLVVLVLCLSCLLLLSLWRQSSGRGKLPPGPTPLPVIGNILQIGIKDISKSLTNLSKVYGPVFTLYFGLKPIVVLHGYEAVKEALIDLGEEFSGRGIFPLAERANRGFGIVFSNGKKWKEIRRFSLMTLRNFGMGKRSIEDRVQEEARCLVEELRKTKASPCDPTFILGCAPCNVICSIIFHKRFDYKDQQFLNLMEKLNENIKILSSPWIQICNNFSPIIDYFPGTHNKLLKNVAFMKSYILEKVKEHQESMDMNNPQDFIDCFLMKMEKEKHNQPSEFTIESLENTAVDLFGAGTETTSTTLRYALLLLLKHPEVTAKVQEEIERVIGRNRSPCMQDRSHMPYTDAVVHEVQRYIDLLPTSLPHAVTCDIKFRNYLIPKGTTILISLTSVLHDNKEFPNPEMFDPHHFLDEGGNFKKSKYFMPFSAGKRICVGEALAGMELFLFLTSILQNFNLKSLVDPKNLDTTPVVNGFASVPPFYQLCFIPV
Voltage-gated inwardly rectifying potassium channel KCNH2, sequence (Q12809 whole entry): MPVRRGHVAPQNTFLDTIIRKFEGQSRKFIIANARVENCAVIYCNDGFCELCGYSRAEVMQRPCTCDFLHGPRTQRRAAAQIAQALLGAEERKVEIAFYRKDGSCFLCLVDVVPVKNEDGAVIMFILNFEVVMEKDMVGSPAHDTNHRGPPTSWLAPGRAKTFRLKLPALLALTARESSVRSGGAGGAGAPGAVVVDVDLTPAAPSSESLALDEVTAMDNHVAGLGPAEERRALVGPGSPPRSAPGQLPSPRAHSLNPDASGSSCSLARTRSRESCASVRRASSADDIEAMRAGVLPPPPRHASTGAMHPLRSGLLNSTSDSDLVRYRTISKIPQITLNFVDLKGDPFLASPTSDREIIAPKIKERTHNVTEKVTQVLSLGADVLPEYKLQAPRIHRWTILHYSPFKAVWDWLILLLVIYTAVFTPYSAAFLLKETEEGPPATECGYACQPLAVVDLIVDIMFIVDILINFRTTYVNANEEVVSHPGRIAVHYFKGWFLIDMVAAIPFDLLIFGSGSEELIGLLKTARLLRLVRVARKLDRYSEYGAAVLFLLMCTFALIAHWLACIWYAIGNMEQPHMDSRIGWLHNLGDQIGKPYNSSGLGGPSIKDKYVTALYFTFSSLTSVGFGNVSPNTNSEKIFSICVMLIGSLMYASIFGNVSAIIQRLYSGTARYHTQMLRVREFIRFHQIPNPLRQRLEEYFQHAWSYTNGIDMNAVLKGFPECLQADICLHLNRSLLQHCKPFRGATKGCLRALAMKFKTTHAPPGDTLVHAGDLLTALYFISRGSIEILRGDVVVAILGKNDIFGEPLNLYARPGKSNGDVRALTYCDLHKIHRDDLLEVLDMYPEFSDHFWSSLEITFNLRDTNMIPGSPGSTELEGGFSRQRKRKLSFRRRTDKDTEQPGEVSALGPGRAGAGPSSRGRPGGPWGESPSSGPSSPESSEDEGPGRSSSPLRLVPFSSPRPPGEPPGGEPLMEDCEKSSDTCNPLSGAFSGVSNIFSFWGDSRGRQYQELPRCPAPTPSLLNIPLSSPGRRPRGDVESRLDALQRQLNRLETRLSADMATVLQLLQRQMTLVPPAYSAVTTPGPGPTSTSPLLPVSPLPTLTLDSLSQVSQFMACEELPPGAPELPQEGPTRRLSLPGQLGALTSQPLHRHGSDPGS
Cytochrome P450 2D6, sequence (P10635 whole entry): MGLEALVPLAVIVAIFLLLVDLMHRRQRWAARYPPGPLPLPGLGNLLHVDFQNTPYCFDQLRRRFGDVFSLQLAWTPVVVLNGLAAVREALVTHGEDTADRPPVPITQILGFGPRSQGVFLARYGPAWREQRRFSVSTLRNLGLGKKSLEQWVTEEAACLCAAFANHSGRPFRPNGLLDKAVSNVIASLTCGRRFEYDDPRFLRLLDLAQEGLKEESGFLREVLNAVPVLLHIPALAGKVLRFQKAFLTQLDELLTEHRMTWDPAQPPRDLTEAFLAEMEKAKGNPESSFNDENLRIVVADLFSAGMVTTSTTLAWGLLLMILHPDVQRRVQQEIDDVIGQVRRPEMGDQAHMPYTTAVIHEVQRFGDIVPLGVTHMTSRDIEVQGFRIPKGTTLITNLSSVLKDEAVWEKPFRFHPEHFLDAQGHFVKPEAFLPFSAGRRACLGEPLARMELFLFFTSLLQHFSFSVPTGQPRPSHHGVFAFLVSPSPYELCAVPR
Cytochrome P450 2C19, sequence (P33261 whole entry): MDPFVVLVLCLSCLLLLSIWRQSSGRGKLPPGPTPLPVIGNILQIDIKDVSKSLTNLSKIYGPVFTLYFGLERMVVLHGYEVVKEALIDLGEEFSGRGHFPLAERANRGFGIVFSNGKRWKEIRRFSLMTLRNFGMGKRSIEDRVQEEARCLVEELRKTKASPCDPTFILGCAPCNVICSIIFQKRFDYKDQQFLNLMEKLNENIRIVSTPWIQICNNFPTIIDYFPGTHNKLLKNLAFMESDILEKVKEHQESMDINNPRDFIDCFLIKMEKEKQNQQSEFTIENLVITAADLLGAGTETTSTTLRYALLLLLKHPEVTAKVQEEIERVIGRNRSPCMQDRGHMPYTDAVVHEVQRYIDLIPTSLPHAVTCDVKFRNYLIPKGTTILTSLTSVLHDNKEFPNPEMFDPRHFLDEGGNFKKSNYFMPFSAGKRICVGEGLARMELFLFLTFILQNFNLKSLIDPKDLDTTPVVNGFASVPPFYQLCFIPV
Cytochrome P450 3A4, sequence (P08684 whole entry): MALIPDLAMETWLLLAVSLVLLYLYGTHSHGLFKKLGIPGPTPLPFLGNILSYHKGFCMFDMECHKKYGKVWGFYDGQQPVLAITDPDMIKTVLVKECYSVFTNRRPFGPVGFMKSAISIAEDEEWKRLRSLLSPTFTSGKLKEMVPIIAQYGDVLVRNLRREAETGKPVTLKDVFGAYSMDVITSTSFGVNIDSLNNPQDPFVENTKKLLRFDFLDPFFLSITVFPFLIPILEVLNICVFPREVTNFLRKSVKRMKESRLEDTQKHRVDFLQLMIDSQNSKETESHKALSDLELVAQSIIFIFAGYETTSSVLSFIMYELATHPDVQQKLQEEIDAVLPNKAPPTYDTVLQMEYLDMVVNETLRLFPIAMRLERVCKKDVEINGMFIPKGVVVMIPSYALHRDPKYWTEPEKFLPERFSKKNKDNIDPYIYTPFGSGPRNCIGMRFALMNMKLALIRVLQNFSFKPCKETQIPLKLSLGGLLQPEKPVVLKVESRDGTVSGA

| IC50 (Cytochrome P450 2D6) | Ratio IC50 [2] | IC50 [5] | IC50 (Cytochrome P450 1A2) | inhibition (Trypanosoma brucei [6]) | IC50 (Cytochrome P450 3A4) | IC50 (Cytochrome P450 2C9) | inhibition [7] | IC50 (Cytochrome P450 2C19) | IC50 (Pteridine reductase 1; read-out: IC50) | Compound | IC50 [1] | GI50 at 48 h [3] | IC50 at 6 h [4] | growth inhibition (GI) (Leishmania infantum) | inhibition at 50 µM (Trypanosoma cruzi) | GI50 [8] | inhibition at 10 µM (Trypanosoma brucei [9]) | MNTC at 72 h [10] | growth inhibition (GI) (Trypanosoma cruzi) | also measured |
| --- | --- | --- | --- | --- | --- | --- | --- | --- | --- | --- | --- | --- | --- | --- | --- | --- | --- | --- | --- | --- |
| > 25 µM | 2 to 100 | 6.46 µM | > 25 µM | > 60% | < 10 µM | > 25 µM | > 60% | > 25 µM | 3.51 µM | Nc1nc2ccc(C(=O)NCc3ccccc3[N+](=O)[O-])cc2s1 | > 25 µM | > 25 µM | < 10 µM | Non-Toxic | 19% | > 25 µM | 18% | > 25 µM |  |  |
| < 10 µM | 2 to 100 | 13.4 µM | < 10 µM | > 60% | 10 to 25 µM | > 25 µM | inactive | > 25 µM |  | Nc1nc2ccc(OCc3ccccc3)cc2s1 | < 10 µM | > 25 µM | > 25 µM | Non-Toxic |  | > 25 µM | 28% | > 25 µM | Non-Toxic | IC50 (Pteridine reductase 1): Not Active |
| < 10 µM | 2 to 100 | 12 µM | > 25 µM | > 60% | < 10 µM | < 10 µM | inactive | < 10 µM |  | Nc1nc2ccc(C(=O)N(Cc3ccccc3)Cc3ccc(Cl)c(Cl)c3)cc2s1 | > 25 µM | > 25 µM | 10 to 25 µM | Non-Toxic | 62.1% | > 25 µM | 26% | > 25 µM |  | IC50 (Pteridine reductase 1): Not Active |
| > 25 µM | 2 to 100 | 34.2 µM | > 25 µM | > 60% | > 25 µM | > 25 µM | > 60% | > 25 µM | 32.9 µM | CS(=O)(=O)c1ccc2nc(N)sc2c1 | > 25 µM | > 25 µM | > 25 µM | Non-Toxic | 17.4% | > 25 µM | 17% | > 25 µM |  |  |
| < 10 µM | 2 to 100 | > 100 µM | > 25 µM | > 60% | 10 to 25 µM | 10 to 25 µM | > 60% | < 10 µM | 65.9 µM | COC(=O)c1ccc(CS(=O)(=O)c2ccc3nc(N)sc3c2)cc1 | > 25 µM | > 25 µM | > 25 µM |  |  | > 25 µM | 14% | > 25 µM | Non-Toxic | inhibition at 10 µM (Leishmania infantum): 12% |
| > 25 µM | 2 to 100 | 23.3 µM | > 25 µM | > 60% | > 25 µM | > 25 µM | inactive | 10 to 25 µM |  | Nc1nc2ccc(C(=O)NCCc3c[nH]c4ccccc34)cc2s1 | > 25 µM | > 25 µM | > 25 µM | Non-Toxic | 1.64% | > 25 µM | 27% | > 25 µM |  | IC50 (Pteridine reductase 1): Not Active |

Second part, the molecule before the results:

| Compound | IC50 (Cytochrome P450 2D6) | Ratio IC50 [2] | IC50 [5] | IC50 (Cytochrome P450 1A2) | inhibition (Trypanosoma brucei [6]) | IC50 (Cytochrome P450 3A4) | IC50 (Cytochrome P450 2C9) | inhibition [7] | IC50 (Cytochrome P450 2C19) | IC50 (Pteridine reductase 1; read-out: IC50) | IC50 [1] | GI50 at 48 h [3] | IC50 at 6 h [4] | growth inhibition (GI) (Leishmania infantum) | inhibition at 50 µM (Trypanosoma cruzi) | GI50 [8] | inhibition at 10 µM (Trypanosoma brucei [9]) | MNTC at 72 h [10] | growth inhibition (GI) (Trypanosoma cruzi) | also measured |
| --- | --- | --- | --- | --- | --- | --- | --- | --- | --- | --- | --- | --- | --- | --- | --- | --- | --- | --- | --- | --- |
| COC(=O)c1ccc(COc2ccc3nc(N)sc3c2)cc1 | > 25 µM | 2 to 100 | 1.7 µM | > 25 µM | > 60% | 10 to 25 µM | > 25 µM | > 60% | < 10 µM | 66.6 µM | 10 to 25 µM | > 25 µM | > 25 µM | Non-Toxic | 8.79% | > 25 µM | 22% | 10 to 25 µM |  |  |
| Nc1nc2c(C(=O)NCc3ccc(Cl)c(Cl)c3)cc(O)c(O)c2s1 | < 10 µM | 2 to 100 | 32.3 µM | > 25 µM | > 60% | < 10 µM | > 25 µM | > 60% | > 25 µM | 36.8 µM | > 25 µM | > 25 µM | > 25 µM | Non-Toxic | 18.3% | > 25 µM | 16% | > 25 µM |  |  |
| Nc1nc2c(C(=O)NCc3ccccc3)cc(O)c(O)c2s1 | < 10 µM | 2 to 100 | 30.9 µM | > 25 µM | > 60% | < 10 µM | > 25 µM | > 60% | > 25 µM | 30.1 µM | > 25 µM | 10 to 25 µM | 10 to 25 µM | Non-Toxic | 5.85% | > 25 µM | 15% | > 25 µM |  |  |
| Nc1nc2ccc(SCc3ccccc3)cc2s1 | < 10 µM | 2 to 100 | 1.9 µM | < 10 µM | > 60% | 10 to 25 µM | > 25 µM | > 60% | < 10 µM | 81 µM | > 25 µM | > 25 µM | > 25 µM | Non-Toxic |  | > 25 µM | 14% | 10 to 25 µM | Non-Toxic |  |
| Nc1nc2ccc(C(=O)NCc3ccc(Cl)c(Cl)c3)cc2s1 | < 10 µM | 2 to 100 | 5.4 µM | > 25 µM | > 60% | < 10 µM | > 25 µM | > 60% | < 10 µM | 15.3 µM | > 25 µM | > 25 µM | < 10 µM |  |  | > 25 µM | 5% | > 25 µM | Non-Toxic | inhibition at 10 µM (Leishmania infantum): 5% |
| N#Cc1ccc(CNC(=O)c2ccc3nc(N)sc3c2)cc1 | > 25 µM | 2 to 100 | 42.9 µM | > 25 µM | > 60% | > 25 µM | > 25 µM | > 60% | > 25 µM | 73.3 µM | > 25 µM | > 25 µM | > 25 µM | Non-Toxic |  | > 25 µM | 8% | > 25 µM | Non-Toxic |  |

Source: ChEMBL document CHEMBL4387708, “Enhancement of Benzothiazoles as Pteridine Reductase-1 Inhibitors for the Treatment of Trypanosomatidic Infections” (J Med Chem, 2019)
